Data from article PMC3461514 (The Journal of Cell Biology, 2012).

T1: Rap1 (Homo sapiens, UniProt P62834, G12V)
T1 sequence (P62834 1-184 G12V): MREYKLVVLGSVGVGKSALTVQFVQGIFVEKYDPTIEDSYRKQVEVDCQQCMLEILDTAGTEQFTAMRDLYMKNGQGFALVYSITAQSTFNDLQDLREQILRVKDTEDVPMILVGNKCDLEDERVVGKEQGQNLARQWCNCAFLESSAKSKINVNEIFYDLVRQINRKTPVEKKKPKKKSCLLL

B1: GST-KRIT1 F123(R452E) (protein)
chain: EKVRIYRMDGSYRSVELKHGNNTTVQQIMEGMELSQETQQYFTIWICSENLSLQLKPYHKPLQHVRDWPEILAELTNLDPQRETPQLFLRRDVRLPLEVEKQIEDPLAILILFDEARYNLLKGFYTAPDAKLITLASLLLQIVYGNYESKKHKQGFLNEENLKSIVPVTKLKSKAPHWTNRILHEYKNLSTSEGVSKEMHHLQRMFLQNCWEIPTYGAAFFTGQIFTKASPSNHKVIPVYVGVNIKGLHLLNMETKALLISLKYGCFMWQLGDTDTCFQIHSMENKMSFIVHTKQAGLVVKLLMKLNGQLMPTER
modifications: left off: GST, end not stated, kept
B2: KRIT1(L717,721A): human KRIT1 Leu717/Leu721 to Ala mutant, used as FERM domain or full-length protein (protein)
chain: EKVRIYRMDGSYRSVELKHGNNTTVQQIMEGMRLSQETQQYFTIWICSENLSLQLKPYHKPLQHVRDWPEILAELTNLDPQRETPQLFLRRDVRLPLEVEKQIEDPLAILILFDEARYNLLKGFYTAPDAKLITLASLLLQIVYGNYESKKHKQGFLNEENLKSIVPVTKLKSKAPHWTNRILHEYKNLSTSEGVSKEMHHLQRMFLQNCWEIPTYGAAFFTGQIFTKASPSNHKVIPVYVGVNIKGLHLLNMETKALLISLKYGCFMWQLGDTDTCFQIHSMENKMSFIVHTKQAGAVVKALMKLNGQLMPTER
modifications: left off: GST, end not stated, kept

Assays:
Rap1 = molecular target: T1, Rap1; test: Pull-down of HA-Rap1V12 from HEK293 cell lysates by GST-KRIT1 F123 variants; assay type: binding
Outline: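 HEK293 cells were transfected (Lipofectamine Plus) with HA-Rap1A(G12V) cDNA, then lysed after 24 h in cold 50 mM Tris-HCl pH 7.4, 150 mM NaCl, 0.5% NP-40, 5 mM MgCl2 plus protease inhibitors. Bead-immobilized GST-KRIT1 FERM variants (WT or L717,721A; 10 µg) were incubated with 350 µg clarified lysate overnight at 4°C. Beads were washed, run on 4–20% SDS-PAGE and immunoblotted with monoclonal anti-HA (1:4,000).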

HEG1-C19 peptide = HEG1-C19 peptide (Homo sapiens, UniProt Q9ULI3); test: Affinity chromatography of KRIT1 FERM variants on HEG1-C19 peptide matrix; assay type: binding; conditions: GFP-KRIT1 FERM from HEK293 cell lysates
Outline: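 Pull-down: human HEG1 C19 cytoplasmic tail model protein (His6, N-terminal in vivo biotinylation tag, E. coli-expressed) immobilized on beads; 10 µg added to 350 µg clarified lysate of HEK293 transfected 24 h with GFP-KRIT1 FERM WT or L717,721A; lysis in 50 mM Tris-HCl pH 7.4, 150 mM NaCl, 0.5% NP-40, 5 mM MgCl2 plus protease inhibitors; 4°C overnight; washed, 4–20% SDS-PAGE, anti-GFP immunoblot; three experiments.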

Molecule | interaction with Rap1 (Rap1) | binding to the HEG1-C19 peptide (HEG1-C19 peptide)
B1 | does not bind to Rap1 | –
B2 | – | markedly reduced binding
